Results: ChEMBL document CHEMBL4130517, “Discovery of a Tetrahydrobenzisoxazole Series of γ-Secretase Modulators” (ACS Med Chem Lett, 2017)
Activity calls are given as the source filed them. The calls are words filed in the database; no cut-off is given here.

Columns and labels:
[1] = biological target: T1, Gamma-secretase (Homo sapiens) (UniProt Q96BI3+Q9NZ42+Q8WW43+P49768+Q92542+P49810); test: Modulation of gamma-secretase (unknown origin) expressed in HEK293 cells harboring SCP99-Lon mutation assessed as ratio of total amyloid beta to amyloid beta 42 level after 5 hrs by sandwich immunoassay; type: cell-based
Method in brief: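 HEK293 cells exposed 5 h to varied GSM concentrations. Conditioned medium assayed by MSD sandwich electrochemiluminescence immunoassay: Aβ42 with TAG-G2-11/biotin-4G8, total Aβ with TAG-W02/biotin-4G8. Ratio formed from total Aβ and Aβ42.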

Gamma-secretase = test: Modulation of gamma-secretase (unknown origin) expressed in HEK293 cells harboring SCP99-Lon mutation assessed as reduction in Abeta42 production after 5 hrs by sandwich immunoassay; type: cell-based, Homo sapiens
Method in brief: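 HEK293 cells incubated 5 h with a range of GSM concentrations. Aβ42 in conditioned medium quantified by MSD sandwich electrochemiluminescence immunoassay, using TAG-G2-11 and biotin-4G8 antibodies.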

[2] = Drug uptake in brain of Sprague-Dawley rat at 30 mg/kg, po after 3 hrs by LC-MS/MS analysis; type: ADME, organism-based; details: read-out: Drug uptake
Method in brief: (§1)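 Rats given a single oral dose of 30 mg/kg. Plasma and brain collected 3 h post-dose and drug concentration measured; n = 3.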

P-gp [3] = test: Substrate activity at P-gp (unknown origin) assessed as permeability across apical to basolateral side; type: ADME; details: human, not told; read-out: permeability
P-gp [4] = test: Substrate activity at P-gp (unknown origin) assessed as efflux ratio of permeability across basolateral to apical over apical to basolateral side; type: ADME; details: human, not told
[5] = Drug uptake in plasma of Sprague-Dawley rat at 30 mg/kg, po after 3 hrs by LC-MS/MS analysis; type: ADME, organism-based; method in brief: as §1
P-gp [6] = test: Substrate activity at P-gp (unknown origin) assessed as permeability across basolateral to apical side; type: ADME; details: human, not told; read-out: permeability
[7] = Dissociation constant, pKa of the compound; type: physicochemical
[8] = biological target: T1, Gamma-secretase (Homo sapiens); test: Modulation of gamma-secretase (unknown origin) expressed in HEK293 cells harboring SCP99-Lon mutation assessed as increase in amyloid beta 38 level at 10 uM by surface enhanced laser desorption/ionization mass spectrometry; type: cell-based
[9] = biological target: T1, Gamma-secretase (Homo sapiens); test: Modulation of gamma-secretase (unknown origin) expressed in HEK293 cells harboring SCP99-Lon mutation assessed as reduction in amyloid beta 40 level at 10 uM by surface enhanced laser desorption/ionization mass spectrometry; type: cell-based
[10] = biological target: T1, Gamma-secretase (Homo sapiens); test: Modulation of gamma-secretase (unknown origin) expressed in HEK293 cells harboring SCP99-Lon mutation assessed as reduction in amyloid beta 42 level at 10 uM by surface enhanced laser desorption/ionization mass spectrometry; type: cell-based
[11] = biological target: T1, Gamma-secretase (Homo sapiens); test: Modulation of gamma-secretase (unknown origin) expressed in HEK293 cells harboring SCP99-Lon mutation assessed as increase in amyloid beta 37 level at 10 uM by surface enhanced laser desorption/ionization mass spectrometry; type: cell-based
Rattus norvegicus = test: Reduction in amyloid beta 42 level in Sprague-Dawley rat cerebrospinal fluid at 30 mg/kg, po administered as single dose after 3 hrs by sandwich immunoassay relative to control; type: functional; parameters: scale not given: the % may be the effect or the level left
Method in brief: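 Non-transgenic rats received a single oral 30 mg/kg dose or vehicle. CSF sampled 3 h later and Aβ42 compared against vehicle-treated animals; n = 5.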

SMILES | Ratio [1] | IC50 (Gamma-secretase) [nM] | other results
COc1cc(-c2noc3c2CCCC3NC2CCCCC2)ccc1-n1cnc(C)c1 (stereo not given) | 64 | 310 | pKa [7]: 8.42
COc1cc(-c2noc3c2CCCC3OCc2cc(F)cc(F)c2)ccc1-n1cnc(C)c1 (stereo not given) | 39 | 510 | –
COc1cc(-c2noc3c2CCCC3Nc2ccc(F)cc2)ccc1-n1cnc(C)c1 (stereo in doubt; 14b) [listing 2 of 2 here] | 86 | – | –
COc1cc(-c2noc3c2CCCC3Nc2ccc(F)cc2)ccc1-n1cnc(C)c1 (stereo in doubt; 14a) [listing 1 of 2 here] | 499 | – | Activity [8]: Active; Activity [9]: Active; Activity [10]: Active; Activity [11]: Active
CNC1CCCc2c(-c3ccc(-n4cnc(C)c4)c(OC)c3)noc21 (stereo not given) | 2 | 12000 | pKa [7]: 8.1
COc1cc(-c2noc3c2CCCC3NCc2cc(F)cc(F)c2)ccc1-n1cnc(C)c1 (stereo in doubt; 14d) [listing 1 of 2 here] | – | 640 | –
COc1cc(-c2noc3c2CCCC3NCC(F)(F)F)ccc1-n1cnc(C)c1 (stereo not given) | 43 | 460 | pKa [7]: 5.42
COc1cc(-c2noc3c2CCCC3NCc2cc(F)cc(F)c2)ccc1-n1cnc(C)c1 (stereo in doubt; 14d) [listing 2 of 2 here] | 28 | – | –
COc1cc(-c2noc3c2CCCC3NCc2cc(F)cc(F)c2)ccc1-n1cnc(C)c1 (stereo in doubt; 14c) [listing 2 of 2 here] | 575 | – | Activity [8]: Active; Activity [9]: Active; Activity [10]: Active; Activity [11]: Active

Now from value to molecule, other results behind:

Ratio [1] | IC50 (Gamma-secretase) [nM] | SMILES | other results
105 | 190 | COc1cc(-c2noc3c2CCCC3(O)c2cc(F)cc(F)c2)ccc1-n1cnc(C)c1 (stereo not given) | –
– | 29 | COc1cc(-c2noc3c2CCCC3NCc2cc(F)cc(F)c2)ccc1-n1cnc(C)c1 (stereo in doubt; 14c) [listing 1 of 2 here] | concentration at 3 h [2]: 2.19 µM; Papp A→B (P-gp [3]): 6.8 ×10⁻⁶ cm/s; efflux ratio (P-gp [4]): 6.8; concentration at 3 h [5]: 6.01 µM; Papp B→A (P-gp [6]): 46.2 ×10⁻⁶ cm/s
– | 230 | COc1cc(-c2noc3c2CCCC3Nc2ccc(F)cc2)ccc1-n1cnc(C)c1 (stereo in doubt; 14b) [listing 1 of 2 here] | –
178 | 110 | COc1cc(-c2noc3c2CCCC3c2cc(F)cc(F)c2)ccc1-n1cnc(C)c1 (stereo not given) | –
– | 39 | COc1cc(-c2noc3c2CCCC3Nc2ccc(F)cc2)ccc1-n1cnc(C)c1 (stereo in doubt; 14a) [listing 2 of 2 here] | pKa [7]: 5.33; concentration at 3 h [2]: 14.3 µM; Papp A→B (P-gp [3]): 37.6 ×10⁻⁶ cm/s; Activity (Rattus norvegicus): 58%; efflux ratio (P-gp [4]): 1.6; concentration at 3 h [5]: 10.4 µM; Papp B→A (P-gp [6]): 60 ×10⁻⁶ cm/s
68 | 290 | COc1cc(-c2noc3c2CCCC3Oc2ccc(F)cc2)ccc1-n1cnc(C)c1 (stereo not given) | –
77 | 260 | COc1cc(-c2noc3c2CCCC3N[C@H](C)c2ccc(F)cc2)ccc1-n1cnc(C)c1 (stereo not given in full) | –
102 | 150 | COc1cc(-c2noc3c2CCCC3(O)Cc2cc(F)cc(F)c2)ccc1-n1cnc(C)c1 (stereo not given) | –
32 | 130 | COc1cc(-c2noc3c2CCCC3NCc2ccc(F)cc2)ccc1-n1cnc(C)c1 (stereo not given) | pKa [7]: 7.08; Activity [8]: Active; Activity [9]: Active; Activity [10]: Active; Activity [11]: Active
79 | 250 | COc1cc(-c2noc3c2CCCC3N(C)Cc2ccc(F)cc2)ccc1-n1cnc(C)c1 (stereo not given) | –
98 | 200 | COc1cc(-c2noc3c2CCCC3Oc2cc(F)cc(F)c2)ccc1-n1cnc(C)c1 (stereo not given) | –
